NRP1-CendR mod: alters CendR peptide binding to human NRP-1 | FAM-RPARPAR peptide binding to NRP-1, fluorescence polarization | actives 0.85% (n = 360,000) | AID 602438 | inhibition, % at 25 µM | O14786;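 active means inhibition or corrected inhibition above about 18%, plus a signal ratio from 0.5 to 1.5, limit read from the data, passing the limit was not always enough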
SENP7 inh: inhibitors of human SENP7 protease; inhibition, % at 5 µM; recombinant SENP7, Z-RLRGG-aminoluciferin luminescence, 40 min; Q9BQF6; actives 1.5% (n = 330,000);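 active means inhibition above about 50% at the single test dose, limit read from the data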
SENP8 block-1: blocks the human protease SENP8 | inhibition, % at 10 µM | AID 2540 | actives 1.2% (n = 330,000) | purified SENP8, Z-RLRGG-aminoluciferin cleavage, luminescence; in the data active means inhibition above about 50%
Target sequence (Q96LD8 whole entry, looked up): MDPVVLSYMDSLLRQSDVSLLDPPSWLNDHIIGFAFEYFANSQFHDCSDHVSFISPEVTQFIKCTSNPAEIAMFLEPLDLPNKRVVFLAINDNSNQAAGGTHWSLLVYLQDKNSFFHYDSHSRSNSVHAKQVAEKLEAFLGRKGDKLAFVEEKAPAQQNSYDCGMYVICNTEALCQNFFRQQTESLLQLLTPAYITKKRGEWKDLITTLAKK
SENP6 inh: SENP6 protease inhibition; Q9GZR1; Recombinant SENP6 catalytic domain, aminoluciferin luminescence; inhibition, % at 10 µM; actives 1.8% (n = 330,000); AID 2599;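 active means inhibition above about 50% at the single tested dose, limit read from the data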
SENP8 block-2: inhibitors of human SENP8 protease; actives 0.64% (n = 360,000); Q96LD8; AID 602440; recombinant SENP8, Nedd8 substrate fluorescence; inhibition, % at 20 µM; in the data active means inhibition mostly above about 40%, no sharp cut-off; inactive means mostly below about 27%
SENP1 FRET inh: blocks the human SENP1 SUMO protease catalytic domain | actives 0.21% (n = 360,000) | recombinant SENP1 catalytic domain, CyPet-SUMO1-YPet FRET cleavage | AID 624204 | inhibition, % at 10 µM | Q9P0U3;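 active means inhibition at least 30% at 10 µM, raw YFP signal under a set limit, fluorescence ratio 0.5 to 1.5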
Target sequence (Q9P0U3 419-644 limits assumed): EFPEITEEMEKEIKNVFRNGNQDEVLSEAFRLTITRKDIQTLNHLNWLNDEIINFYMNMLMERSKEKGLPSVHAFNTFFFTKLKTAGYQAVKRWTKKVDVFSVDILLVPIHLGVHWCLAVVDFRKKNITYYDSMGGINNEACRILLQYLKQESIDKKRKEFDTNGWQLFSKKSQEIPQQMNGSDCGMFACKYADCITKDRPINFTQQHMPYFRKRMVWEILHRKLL
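Material – human SENP1 catalytic domain · Input – SENP1 enzyme, 20 pM final · Compound dosing – single concentration of 10 µM compound, 0.5% DMSO final · Timing – enzyme reaction for 50 min at room temperature, dark · Measured by – FRET fluorescence in CFP and YFP emission channels · Control set – no-enzyme wells low, DMSO-plus-enzyme wells high control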
SENP8 conf: confirmation of human SENP8 protease inhibitors; shares compounds with SENP7 inh; Recombinant SENP8, Z-RLRGG-aminoluciferin luminescence, 60 min; inhibition, % at 12.5 µM; actives 40% (n = 6,200);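 active means mean inhibition across replicates above about 50%, limit read from the data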
SENP6 confirm: confirmation of human SENP6 protease inhibitors | shares compounds with SENP7 inh | recombinant SENP6, Z-RLRGG-aminoluciferin luminescence | inhibition, % at 12.5 µM | actives 58% (n = 6,200) | AID 488915
SENP7 conf: confirmation of human SENP7 protease inhibitors; recombinant SENP7, Z-RLRGG-aminoluciferin luminescence, 40 min; actives 69% (n = 6,200); shares compounds with SENP7 inh; inhibition, % at 12.5 µM; AID 488917
Casp3 SENP sel: inhibits human caspase-3 in SENP selectivity test | shares compounds with SENP7 inh | purified caspase-3, Z-DEVD-aminoluciferin luminescence, 60 min | inhibition, % at 12.5 µM | actives 60% (n = 6,200);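 active means mean inhibition above about 50%, limit read from the data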
Target sequence (P42574 28-227 limits assumed): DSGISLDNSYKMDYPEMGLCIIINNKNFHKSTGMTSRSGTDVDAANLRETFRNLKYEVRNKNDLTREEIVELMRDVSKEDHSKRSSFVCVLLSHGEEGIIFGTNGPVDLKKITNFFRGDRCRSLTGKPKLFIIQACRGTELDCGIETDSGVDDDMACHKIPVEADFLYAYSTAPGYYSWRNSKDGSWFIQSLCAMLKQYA
SENP luc ctr: luminescence interference (SENP counter-screen). shares compounds with SENP7 inh. Pre-incubated SENP8/Z-RLRGG-aminoluciferin, luciferase luminescence interference. inhibition, % at 12.5 µM. actives 39% (n = 6,200);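 active means mean inhibition above about 50% when retested at one dose, limit read from the data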
A number is an active result; - = inactive; . = no result shown. The list is not random: actives were taken first. Their share in the collection is about 3.3%.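 How the source made its calls, unless noted: active means mean inhibition above about 50% in the one-dose retest (limit read from the data); inactive means the rest.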

SMILES	NRP1-CendR mod	SENP7 inh	SENP8 block-1	SENP6 inh	SENP8 block-2	SENP1 FRET inh	SENP8 conf	SENP6 confirm	SENP7 conf	Casp3 SENP sel	SENP luc ctr
COCc1cccc(-c2csc(C(C)(O)c3cccc(OC)c3)n2)c1 (configuration not stated)	-	.	.	.	-	-	.	.	.	.	.
COc1cc(/C=C2/SC(=S)NC2=O)ccc1OS(=O)(=O)c1ccc(C)cc1	-	-	-	-	-	-	.	.	.	.	.
CC(C)C[C@H]1CN([C@@H](Cc2ccccc2)CN2CCC[C@@H]2CN2C(=O)C(=O)NC[C@@H]2Cc2ccccc2)C(=O)C(=O)N1CCc1ccccc1	-	.	.	.	-	-	.	.	.	.	.
Cc1cnc(C(=O)OCC(=O)N(Cc2ccccc2)C(C)(C)C)cn1	-	-	-	-	-	-	.	.	.	.	.
CC(=O)n1c2ccccc2c2nc3ccccc3nc21	-	-	-	-	-	-	.	.	.	.	.
COc1ccc(CCNC(=O)CCn2c(SCC(=O)N3CCCC3)nc3ccccc3c2=O)cc1OC	-	-	-	70	-	-	-	-	-	-	-
CCC/C=C/c1ccc(CN2C(C(C)C)C(=O)N(Cc3cn(CC4CCCCC4)nn3)CCS2(=O)=O)cc1 (configuration not stated)	-	.	.	.	-	-	.	.	.	.	.
CCSc1nsc(NC(=O)Nc2ccccc2Cl)n1	-	.	.	.	-	-	.	.	.	.	.
CC1=NN(C(N)=S)C(=O)C1N=Nc1cccc(C)c1 (configuration not stated)	-	54.2	60.5	-	-	-	-	-	-	-	-
CSc1ccccc1NC(=O)Nc1cccc(Cl)c1	-	80	67	83	-	-	83	80	95	53	73
COc1ccc2cc(-c3ccn[nH]3)ccc2c1	-	59.2	-	65.8	-	-	-	53.0	83.6	-	64.0
COC(=O)C[C@H]1CC[C@@H](NC(=O)C2CC2)[C@@H](CO)O1	-	.	.	.	-	-	.	.	.	.	.
O=C(Nc1ccc(O)cc1C(=O)O)c1ccc2c(c1)C(=O)N(Cc1ccco1)C2=O	-	-	-	-	-	-	.	.	.	.	.
CN1CCN(C(=O)c2cccc(-c3cc(O)c4ncccc4c3)c2)CC1	-	-	-	-	-	-	.	.	.	.	.
Cc1cc(NCc2ccccn2)nc2ccccc12	-	-	-	-	-	-	.	.	.	.	.
CCCCCCN1C[C@H](n2cc(-c3ccc(F)cc3)nn2)[C@@H](O)C[C@@H]1c1ccc(C)cc1	-	.	.	.	-	-	.	.	.	.	.
CCCn1nc2cc(C(=O)NCc3ccc(C)cc3)ccc2c1OC	-	-	-	-	-	-	.	.	.	.	.
O=C(/C=C/c1ccccc1)Nc1cccnc1	-	76	51	66	-	-	-	57	90	84	72
COc1ccc(CN2CCC(C)(Oc3ccc(C(C)=O)cc3)C2)c2ccccc12 (configuration not stated)	-	.	.	.	-	-	.	.	.	.	.
COc1ccc(/C(N)=N/OC(=O)CSc2ccccc2)cc1	-	63	-	77	-	-	57	65	87	.	-
O=c1oc2c(O)cccc2cc1-c1nc2ccccc2[nH]1	-	96	-	93	-	-	-	85	-	-	-
COc1ccccc1NC(=O)CCSc1nc(C)cc(C)n1	-	-	-	-	-	-	.	.	.	.	.
Cc1nc(N=Nc2ccc(O)cc2)n[nH]1	-	58	-	75	-	-	58	53	86	87	63
CC(C)N(C)c1ncnc2c1ncn2[C@H]1CN(C2CCCC2)C[C@@H](CO)O1	-	.	.	.	-	-	.	.	.	.	.
Cc1ccc(-c2nc3ccccn3c2NCc2ccc3c(c2)OCO3)cc1	-	-	-	51	-	-	-	-	-	-	-
SMILES	NRP1-CendR mod	SENP7 inh	SENP8 block-1	SENP6 inh	SENP8 block-2	SENP1 FRET inh	SENP8 conf	SENP6 confirm	SENP7 conf	Casp3 SENP sel	SENP luc ctr
O=C(Nc1ccc2ncccc2c1)c1cccc(Br)c1	-	-	-	53	-	-	-	-	65	-	-
CCc1cc(C(=O)Nc2ncccc2O)sc1C	-	67	-	66	-	-	52	53	86	81	63
COc1ccc(Nc2ncccc2C(=O)O)cc1	-	-	-	57	-	-	-	-	76	81	63
CCN(CC)S(=O)(=O)c1ccc(NC(=O)c2ccccn2)cc1	-	59	-	64	-	-	-	-	81	68	57
COc1cc(N/N=C/c2ccccc2O)ncn1	-	71	-	74	-	-	63	63	89	75	59
Cc1cccc(C)c1NC(=O)C1(C)CSCC(=O)N1CCc1ccccc1 (configuration not stated)	-	.	.	.	-	-	.	.	.	.	.
Cc1ccc(S(=O)(=O)N(C)C[C@@H]2OCc3cnnn3CCCC(=O)N([C@H](C)CO)C[C@H]2C)cc1	-	.	.	.	-	-	.	.	.	.	.
O=C(O/N=C1/CCCc2occc21)c1ccc(F)cc1	-	88	83	87	-	-	-	88	79	66	-
CCN(C[C@H]1N[C@@](C)(C(=O)OC)[C@H]2C(=O)N(C)C(=O)[C@@H]12)C(=O)Nc1ccc(Cl)cc1	-	-	-	-	-	-	.	.	.	.	.
CCc1nnc(NC(=O)CN2CCOCC2)s1	-	99	-	-	-	-	-	-	-	-	-
O=C(CC(NC(=O)OCc1ccccc1)C(=O)O)OCc1ccccc1 (configuration not stated)	-	-	-	-	-	-	.	.	.	.	.
Cc1ccc(NC(=O)c2ccc(Cl)cc2[N+](=O)[O-])nc1	-	-	-	-	-	-	.	.	.	.	.
O=C(O)CSc1nc2c(cnn2-c2ccccc2)c(=O)n1-c1ccc(Br)cc1	-	-	-	55.8	-	-	-	-	-	-	59.7
CN1CCN(C2=C(NS(=O)(=O)c3ccccc3)C(=O)c3ccccc3C2=O)CC1	-	-	-	-	-	-	.	.	.	.	.
Cc1ccc(CNc2ncnc3ccc(-c4ccoc4C)cc23)o1	-	.	.	.	-	-	.	.	.	.	.
CCCc1cc(C(=O)Nc2cc(C)ccc2O)no1	-	-	67	61	-	-	-	56	87	72	-
COC(=O)[C@]12CCCCC=C1N(Cc1ccc(Cl)cc1Cl)C(=O)[C@H](CC(=O)NCc1cccs1)C2	-	.	.	.	-	-	.	.	.	.	.
CCOc1ccc(Nc2nc(-c3cccnc3)cs2)cc1	-	70	-	-	-	-	-	-	-	-	-

From PubChem BioAssay
